# Experimental data of several laboratories.
# Compare with care: the assays were run in different laboratories. pIC50: −log10 of the molar value.
# Observed: cell growth or viability
Structure (SMILES),cell line,technique,time,pIC50
C=CC(=O)Nc1cc(Nc2nccc(-c3cn(C4CC4)c4ccccc34)n2)c(OC)cc1N(C)CCN(C)C,PC-9,ATP luminescence,72 h,8.39
CC1=C(O)C(=O)C=C2C1=CC=C1[C@@]2(C)CC[C@@]2(C)[C@@H]3C[C@](C)(C(=O)OCCCCCCCCO)CC[C@]3(C)CC[C@]12C,AGS,MTT,48 h,6.38
CC(=O)Nc1nc(C)c(-c2csc(Nc3ccccc3)n2)s1,MEF,MTT,72 h,4.67
CC(=O)OCCOC(=O)[C@]1(C)CC[C@]2(C)CC[C@]3(C)C4=CC=C5C(=CC(=O)C(O)=C5C)[C@]4(C)CC[C@@]3(C)[C@@H]2C1,AGS,MTT,48 h,6.37
CCN1CCN(c2ccc(Nc3cc(N(C)C(=O)Nc4c(Cl)c(OC)cc(OC)c4Cl)ncn3)cc2)CC1,JMSU-1,ATP luminescence,96 h,7.59
CC1=C(O)C(=O)C=C2C1=CC=C1[C@@]2(C)CC[C@@]2(C)[C@@H]3C[C@](C)(C(=O)OCCCn4ccc5ccccc54)CC[C@]3(C)CC[C@]12C,AGS,MTT,48 h,5.68
CC(C)[C@H](N)c1nc2cc(-c3ccncc3F)sc2c(=O)[nH]1,SHP77,MTT,,6.12
CC1=C(O)C(=O)C=C2C1=CC=C1[C@@]2(C)CC[C@@]2(C)[C@@H]3C[C@](C)(C(=O)OCCCOc4ccccc4)CC[C@]3(C)CC[C@]12C,AGS,MTT,48 h,5.87
Cn1nnc2c(C(=O)N3CCCC3)ncn2c1=O,U-87 MG,resazurin,7 days,4.77
O=C1NC(=NCc2cccs2)S/C1=C\c1ccc2ncccc2c1,EKVX,,,< 5.00
C=C(C)C(=O)Nc1ccc(-c2c(-c3ccc(Oc4nccc(C)n4)c(F)c3)c3c(N)ncnc3n2C)cc1,JMSU-1,ATP luminescence,96 h,5.98
Cc1cccc(-n2ncc(Br)c(Br)c2=O)c1,PC-9,resazurin,96 h,6.07
COc1c(C)c(OC)c2c(c1C)OC(c1ccccc1)CC2=O (stereo not drawn),KKU-M213,SRB,72 h,< 4.30
CC1=C(O)C(=O)C=C2C1=CC=C1[C@@]2(C)CC[C@@]2(C)[C@@H]3C[C@](C)(C(=O)OCCCCO)CC[C@]3(C)CC[C@]12C,AGS,MTT,48 h,6.46
CCCCCCCCCCCC(=O)Oc1c(C)c(O)c(C(=O)/C=C/c2ccccc2)c(OC)c1C,KKU-M213,SRB,72 h,< 4.30
Cc1ncn2c(=O)n(C)nnc12,U-87 MG,resazurin,7 days,5.52
COc1ccc(/C=C/C(=O)c2cc(Br)ccc(=O)c2O)cc1,MEF,MTT,72 h,5.22
COCCCOC(=O)[C@]1(C)CC[C@]2(C)CC[C@]3(C)C4=CC=C5C(=CC(=O)C(O)=C5C)[C@]4(C)CC[C@@]3(C)[C@@H]2C1,AGS,MTT,48 h,6.41
O=c1[nH]cc(S(=O)(=O)Nc2cccc(-c3nnc(-c4cccc(Cl)c4)o3)c2)c(=O)[nH]1,PC-9,MTT,24 h,5.96
Cc1cnc(NC2CCOCC2)nc1-n1cnc(C(=O)NC(CN)c2cc(F)cc(Cl)c2)c1 (stereo not drawn),JVM13,MTS,,5.57
COc1cccc2c1C(=O)c1c(O)c3c(c(O)c1C2=O)C[C@@](O)(C(=O)CO)C[C@@H]3O[C@H]1C[C@H](N)[C@H](O)[C@H](C)O1,AGS,MTT,24 h,> 6.20
